From ChEMBL document CHEMBL4706674 (Bioorg Med Chem Lett, 2021) come the findings set out here.

SMILES strings stand for the structures. pEC50: −log10 of the molar value.

Data set [1] concerns Human immunodeficiency virus 1. The data set is described as follows: Antiviral activity against wild type HIV-1 NL4-3 harbouring Gag AV370 mutant infected in MT-2 cells assessed as inhibition of viral replication in presence of 10% of fetal bovine serum by luciferase reporter gene based multicycle replication assay. Type of data set: functional, organism-based. Particulars: Human immunodeficiency virus 1, NL4-3, MT2. A digest of the protocol: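 Multiple-cycle replication assay in MT-2 cells using NL4-3-derived virus carrying a Renilla luciferase reporter (NLRepRlucP373S) as the growth marker. V370A and ΔV370 viruses are identical to WT except for that single substitution or deletion at position 370.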
A general note: Reporter assays use an easily measured gene product as a stand-in for the process of interest.

Data set [2] concerns Human immunodeficiency virus 1. The data set is described as follows: Antiviral activity against wild type HIV-1 NL4-3 harbouring Gag V370A mutant infected in MT-2 cells assessed as inhibition of viral replication in presence of 10% of fetal bovine serum by luciferase reporter gene based multicycle replication assay. Particulars: Human immunodeficiency virus 1, NL4-3, MT2. The data set is classed as functional, organism-based.

The subject of data set [3] is Human immunodeficiency virus 1. Description: Antiviral activity against wild type HIV-1 NL4-3 harbouring Gag AV370/T371A mutant infected in MT-2 cells assessed as inhibition of viral replication in presence of 10% of fetal bovine serum by luciferase reporter gene based multicycle replication assay. Type of data set: functional, organism-based. Particulars: Human immunodeficiency virus 1, NL4-3, MT2.

For data set [4], the system named is Human immunodeficiency virus 1. Description: Antiviral activity against wild type HIV-1 NL4-3 harbouring Gag […]/V370A mutant infected in MT-2 cells assessed as inhibition of viral replication in presence of 10% of fetal bovine serum by luciferase reporter gene based multicycle replication assay. The data set is classed as functional, organism-based. Particulars: Human immunodeficiency virus 1, NL4-3, MT2.

Data set [5] deals with Human immunodeficiency virus 1. The data set is described as follows: Antiviral activity against wild type HIV-1 NL4-3 infected in MT-2 cells assessed as inhibition of viral replication in presence of 40% human serum and 27 mg/ml human serum albumin by luciferase reporter gene based multicycle replication assay. The data set is classed as functional, organism-based. The note with it: Human immunodeficiency virus 1, NL4-3, MT2.

Data set [6] can be described thus: Metabolic stability in human liver microsomes assessed as half life. Type of data set: ADME, Microsome. Particulars: time 2 min. For orientation: Liver microsomes are vesicles of endoplasmic reticulum, rich in cytochrome P450 enzymes.
Data set [7] can be described thus: Metabolic stability in rat liver microsomes assessed as half life. Particulars: time 2 min. The data set is classed as ADME, Microsome.
Data set [8] in a line: AUCtotal in rat at 5 mg/kg, po measured after 24 hrs. Also on record: route oral, dose 5 mg/kg, time 24 hrs. The note with it: in vivo. Type of data set: ADME, organism-based. A digest of the protocol:
(§1)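 Rats dosed 5 mg/kg PO and 1 mg/kg IV; each value is the mean of 3 rats unless otherwise noted (some n = 2). Vehicle PEG 300/ethanol/Tween 80 (89:10:1 v/v), or PEG 300/ethanol/0.1 N NaOH/Tween 80 (84.5:10:5:0.5 v/v). F, tmax, Cmax and CL come from a full 24 h PK screen. AUCtotal is derived from the full 24 h run plus a 6 h PK screen.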

Data set [9] can be described thus: Tmax in rat at 5 mg/kg, po measured after 24 hrs. The note with it: in vivo. The data set is classed as ADME, organism-based. A digest of the protocol:
as §1

The nature of data set [10]: Cmax in rat at 5 mg/kg, po measured after 24 hrs. Type of data set: ADME, organism-based. Also noted: route oral, dose 5 mg/kg, time 24 hrs. Particulars: in vivo. A digest of the protocol:
as §1

A short description of data set [11]: AUC in rat at 5 mg/kg, po. The note with it: in vivo.

One may read the pEC50 as the EC50 on a negative log10 scale, so that one unit is a factor of ten. A word on the half-life: it is how long it takes for the measured level to halve. In general, AUC refers to the area under the concentration-time curve, a measure of exposure. Low values mean less exposure, high ones more exposure. For orientation: Tmax means the time at which the peak concentration occurs. A word on the Cmax: it is the highest concentration seen after dosing. `C=C(C)[C@@H]1CC[C@]2(NCCN3CCS(=O)(=O)CC3)CC[C@]3(C)[C@H](CC[C@@H]4[C@@]5(C)CC=C(c6ccc(C(=O)O)cc6)C(C)(C)[C@@H]5CC[C@]43C)[C@@H]12` [BMS-955176]: the pEC50 in data set [1] is 7.89; in [2] it was 8.57; in data set [3], 7.64; in data set [4], 6.83; in data set [5] it was 7.94. For the same compound, the half-life in [6] and in data set [7] was over 120 min each time. Besides, the AUC in data set [8] stood at 14.2 µM·h; in [11], 4.1 µM·h. Besides, the Tmax in data set [9] turned out to be 6 h. The same compound displayed a Cmax in [10] of 1200 nM.
